The list is not random: actives were taken first. Their share in the collection is about 3.5%.
MrgX1 agonist = agonists of human MrgX1 receptor, primary screen, HEK293 cells, Fluo-4 calcium flux | Fluo-4 calcium fluorescence, agonist mode; active compounds read high | B-score at 10 µM | hit rate 0.44% among 310,000 | AID 588627, 2011;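 active means calcium response B-score plate-corrected fluorescence ratio at least 3 library SD, with starting fluorescence B-score inside 5 SD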
Target sequence (Q96LB2 whole entry, looked up): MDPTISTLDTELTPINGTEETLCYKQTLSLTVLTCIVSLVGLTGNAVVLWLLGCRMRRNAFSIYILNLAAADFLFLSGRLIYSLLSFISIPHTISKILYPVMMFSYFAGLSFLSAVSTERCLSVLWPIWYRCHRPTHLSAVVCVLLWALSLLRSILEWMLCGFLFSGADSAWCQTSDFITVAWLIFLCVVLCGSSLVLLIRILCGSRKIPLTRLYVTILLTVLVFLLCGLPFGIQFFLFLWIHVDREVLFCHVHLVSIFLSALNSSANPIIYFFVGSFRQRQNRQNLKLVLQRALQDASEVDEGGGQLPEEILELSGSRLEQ
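times = overnight plating, then 30 min 37 °C plus 30 min room-temperature dye loading | assay system = stable human MrgX1 HEK293 cell line | input = fifteen thousand cells per well | signal = kinetic calcium dye fluorescence, Fluo-4 NW | dosing = compound delivered in addition one of three | read-out = B-scored fluorescence response ratio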
RGS4 pot = RGS4 potentiators or activators, primary screen, cell-based, HEK293 M3R inducible RGS4, calcium flux. B-score at 10 µM. AID 463111, 2010. hit rate 0.92% among 310,000. carbachol calcium flux Fluo4; active compounds read low;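 active means B-score of the integrated calcium signal more than 4 SD below the library mean, with starting fluorescence not abnormally high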;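 further: negative B-score means reduced calcium response which marks RGS4 activation or potentiation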
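test system = M3R-expressing HEK293 line, RGS4 induced by doxycycline | probe or stimulus = carbachol at ECmax as muscarinic agonist stimulus | timing = dye loading 30 min 37 °C, buffer rest 30 min RT | signal = calcium dye Fluo4 fluorescence | evaluation = B score from integrated fluorescence ratio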
MrgX1 allo act = positive allosteric modulators of MrgX1, primary screen, HEK293 cells, Fluo-4 calcium flux. Mas-related G-protein coupled receptor member X1 (Homo sapiens), Q96LB2. FDSS; active compounds read high. B-score at 10 µM. hit rate 0.63% among 310,000;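 active means plate-corrected calcium response at least 3 library SD above typical, normal starting fluorescence, not activating the receptor alone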;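 further: compound read alongside a low EC10 to EC30 dose of BAM8-22 agonist; peak minus trough fluorescence over baseline measured at the second addition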
MrgX1 antag = antagonists of human MrgX1 receptor, primary screen, HEK293 cells, Fluo-4 calcium flux. Mas-related G-protein coupled receptor member X1 (Homo sapiens), Q96LB2. BAM8-22 antagonism; active compounds read low. B-score at 10 µM. hit rate 1.3% among 310,000. AID 588676, 2011;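 active means calcium-response B-score plate-corrected more than 3 library SD below zero, starting fluorescence within 5 deviations, no agonist response on first addition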;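 further: peak minus trough fluorescence over baseline after final BAM8-22 challenge near maximal dose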
RGS4 inh = RGS4 inhibitors, primary screen, cell-based, HEK293 M3R inducible RGS4, calcium flux; B-score at 10 µM; Regulator of G-protein signaling 4 (Homo sapiens), P49798; hit rate 0.45% among 310,000; Fluo-4 calcium flux; active compounds read high; triggered by carbachol at its EC20;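 active means B-score, a plate-corrected calcium signal, over three deviations above library mean, with baseline fluorescence within five deviations of library mean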;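 further: RGS4 expression induced by doxycycline in cells with stable M3 receptor; B-score is computed from the integrated fluorescence ratio over baseline after carbachol; higher B-score means a larger calcium signal and so more RGS4 inhibition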
Target sequence (P49798 whole entry, looked up): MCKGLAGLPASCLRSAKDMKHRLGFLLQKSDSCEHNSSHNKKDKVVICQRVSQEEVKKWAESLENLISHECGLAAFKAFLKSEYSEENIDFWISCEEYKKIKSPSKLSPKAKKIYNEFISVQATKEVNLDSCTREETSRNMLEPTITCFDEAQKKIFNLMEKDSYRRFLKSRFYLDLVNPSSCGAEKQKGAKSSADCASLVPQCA
A number is an active result.

`COc1ccc(-c2nnc(-c3cc4c(ccc5ccccc54)oc3=O)o2)cc1` gave MrgX1 agonist inactive, RGS4 pot -9, MrgX1 allo act inactive, MrgX1 antag inactive and RGS4 inh inactive.
For O=C(Cc1ccc(Cl)cc1)Nc1ccccc1N1CCN(C(=O)c2ccccc2)CC1 the results were MrgX1 agonist inactive, RGS4 pot -7.1, MrgX1 allo act inactive, MrgX1 antag inactive and RGS4 inh inactive.
For CC(C)(C)OC(=O)NCCCC1=CC2=CC(=O)C(C)(OC(=O)c3ccc(Cl)nc3)C(=O)C2=CO1 (stereo unspecified) the results were MrgX1 agonist inactive, RGS4 pot inactive, MrgX1 allo act inactive, MrgX1 antag -5.01 and RGS4 inh inactive.
CC(C)COC(=O)c1cc(=O)[nH]c2ccccc12 was read as MrgX1 agonist inactive, RGS4 pot inactive, MrgX1 allo act inactive, MrgX1 antag inactive and RGS4 inh inactive.
`O=C(NC(=S)Nc1ccc(S(=O)(=O)Nc2ncccn2)cc1)c1ccc(Br)cc1` gave MrgX1 agonist inactive, RGS4 pot inactive, MrgX1 allo act inactive, MrgX1 antag inactive and RGS4 inh inactive.
`COc1ccc2oc(C(=O)N3CCN(S(=O)(=O)c4cccc([N+](=O)[O-])c4)CC3)c(C)c2c1` gave MrgX1 agonist inactive, RGS4 pot inactive, MrgX1 allo act 16.5, MrgX1 antag inactive and RGS4 inh inactive.
Cc1ccc(NC(=O)C(C)N2C(=O)c3ccccc3C2=O)c(C)c1 (stereo unspecified) was read as MrgX1 agonist inactive, RGS4 pot inactive, MrgX1 allo act inactive, MrgX1 antag inactive and RGS4 inh inactive.
`CC(NC(=O)Cn1cc(C(F)(F)F)ccc1=O)c1ccc(F)cc1` (stereo unspecified) gave MrgX1 agonist inactive, RGS4 pot inactive, MrgX1 allo act 6.9, MrgX1 antag inactive and RGS4 inh inactive.
For CN1C(=O)CC(N2CCC(C(N)=O)CC2)C1=O (stereo unspecified) the results were MrgX1 agonist inactive, RGS4 pot inactive, MrgX1 allo act inactive, MrgX1 antag inactive and RGS4 inh inactive.
CCCn1c(SCC(N)=O)nc2c(c1=O)C1(CCCC1)Cc1ccccc1-2 was read as MrgX1 agonist inactive, RGS4 pot inactive, MrgX1 allo act inactive, MrgX1 antag inactive and RGS4 inh inactive.
Cc1c(C(=O)N2CCN(c3ccccc3)CC2)sc2ncnc(N3CCC(C)CC3)c12 was read as MrgX1 agonist inactive, RGS4 pot inactive, MrgX1 allo act inactive, MrgX1 antag inactive and RGS4 inh inactive.
For CC(C)(C)[C@H]1C=C(C(=O)N2CCN(Cc3ccccc3)CC2)O[C@@H](OCc2ccc(CO)cc2)C1 the results were MrgX1 agonist inactive, RGS4 pot inactive, MrgX1 allo act 7.4, MrgX1 antag inactive and RGS4 inh inactive.
For O=C(Nc1nnc(-c2ccc3c(c2)CCCC3)o1)c1ccccc1Cl the results were MrgX1 agonist inactive, RGS4 pot inactive, MrgX1 allo act inactive, MrgX1 antag inactive and RGS4 inh inactive.
Screening O=C(CCC1CCN(Cc2ccccc2Cl)CC1)NC1CC1 returned MrgX1 agonist inactive, RGS4 pot inactive, MrgX1 allo act inactive, MrgX1 antag inactive and RGS4 inh inactive.
COc1ccc(OCC(O)Cn2cnc(-c3ccc(Br)cc3)c2)cc1 (stereo unspecified) was read as MrgX1 agonist inactive, RGS4 pot inactive, MrgX1 allo act inactive, MrgX1 antag inactive and RGS4 inh inactive.
For CS(=O)(=O)/C(C#N)=C\c1cnc(S(=O)(=O)c2ccccc2)s1 the results were MrgX1 agonist 29, RGS4 pot inactive, MrgX1 allo act inactive, MrgX1 antag inactive and RGS4 inh inactive.
Screening CCN1C(=S)SC(=O)C1=C1C=C(C)N(CCO)C(C)=C1 returned MrgX1 agonist 38, RGS4 pot inactive, MrgX1 allo act inactive, MrgX1 antag inactive and RGS4 inh inactive.
`COc1ccc(C)cc1NS(=O)(=O)c1ccc2c(c1)N(C)CCO2` gave MrgX1 agonist inactive, RGS4 pot inactive, MrgX1 allo act inactive, MrgX1 antag inactive and RGS4 inh inactive.
`COc1cc(/C=C2\SC(=S)N(NC(=O)c3ccc(O)cc3)C2=O)ccc1O` gave MrgX1 agonist inactive, RGS4 pot inactive, MrgX1 allo act inactive, MrgX1 antag inactive and RGS4 inh inactive.
`CCO[C@H]1OC(C(N)=O)=C[C@@H](C2CC2)[C@@H]1CCCO` gave MrgX1 agonist inactive, RGS4 pot inactive, MrgX1 allo act inactive, MrgX1 antag inactive and RGS4 inh inactive.
Screening O=C(NCC1COc2ccccc2O1)c1ccc(Br)s1 (stereo unspecified) returned MrgX1 agonist inactive, RGS4 pot inactive, MrgX1 allo act inactive, MrgX1 antag inactive and RGS4 inh inactive.
Screening C/C(=N\NC(=O)Cn1cc([N+](=O)[O-])cn1)c1ccco1 returned MrgX1 agonist inactive, RGS4 pot inactive, MrgX1 allo act inactive, MrgX1 antag inactive and RGS4 inh inactive.
COc1ccc(-c2c(NC(=O)c3ccco3)oc3ccccc3c2=O)cc1OC was read as MrgX1 agonist inactive, RGS4 pot inactive, MrgX1 allo act inactive, MrgX1 antag inactive and RGS4 inh inactive.
For Cc1cccc(N2CCN(C(=O)NCc3ccc(Cl)cc3)CC2)c1 the results were MrgX1 agonist inactive, RGS4 pot inactive, MrgX1 allo act inactive, MrgX1 antag inactive and RGS4 inh inactive.
Screening O=C(Nc1ccccc1C(=O)NCCCN1CCOCC1)c1ccc(F)cc1 returned MrgX1 agonist inactive, RGS4 pot inactive, MrgX1 allo act inactive, MrgX1 antag inactive and RGS4 inh inactive.
`CCOc1ccccc1NC1=C(Cl)C(=O)N(c2ccc(OC)cc2)C1=O` gave MrgX1 agonist inactive, RGS4 pot inactive, MrgX1 allo act 7.86, MrgX1 antag inactive and RGS4 inh inactive.
For CCCCn1c2ccc(C)cc2c2nnc(SCCN3CCCCC3)nc21 the results were MrgX1 agonist inactive, RGS4 pot -12.2, MrgX1 allo act inactive, MrgX1 antag inactive and RGS4 inh inactive.
Screening Cc1cccc(NC(=O)c2n[nH]c([N+](=O)[O-])c2Br)c1C returned MrgX1 agonist inactive, RGS4 pot inactive, MrgX1 allo act 7.14, MrgX1 antag inactive and RGS4 inh inactive.
`COc1ccc(CCNC(=O)CN(c2cc([N+](=O)[O-])ccc2OC)S(C)(=O)=O)cc1` gave MrgX1 agonist inactive, RGS4 pot inactive, MrgX1 allo act inactive, MrgX1 antag -5.06 and RGS4 inh inactive.
For O=C(NC(NC(=S)Nc1ccc(Cl)c(Cl)c1)C(Cl)(Cl)Cl)c1ccco1 (stereo unspecified) the results were MrgX1 agonist inactive, RGS4 pot inactive, MrgX1 allo act inactive, MrgX1 antag inactive and RGS4 inh inactive.
Screening C[C@@H](C(=O)CC(=O)OC(C)(C)C)[C@@H](O)c1c(F)cccc1Cl returned MrgX1 agonist inactive, RGS4 pot inactive, MrgX1 allo act inactive, MrgX1 antag inactive and RGS4 inh inactive.
